Laboratory results: ChEMBL document CHEMBL3600299, “Identification of alpha-substituted acylamines as novel, potent, and orally active mGluR5 negative allosteric modulators” (Bioorg Med Chem Lett, 2015)
Activity calls are given as the source filed them.

Each compound was assayed against T1, Metabotropic glutamate receptor 5 (Homo sapiens, UniProt P41594) (assay: Negative allosteric modulator activity against human mGluR5 expressed in HEK293 cells assessed as inhibition of glutamate-induced inositol phosphate accumulation by IP-one HTRF assay). Conditions: not given.
Type: functional, cell-based
Outline: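 HEK293 cells stably expressing human mGluR5 incubated 60 min with 2.5 lmol/L glutamate, with or without compound. Glutamate-induced inositol phosphate (IP1) accumulation read by IP-One HTRF kit.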
Target sequence in this assay (P41594 whole entry): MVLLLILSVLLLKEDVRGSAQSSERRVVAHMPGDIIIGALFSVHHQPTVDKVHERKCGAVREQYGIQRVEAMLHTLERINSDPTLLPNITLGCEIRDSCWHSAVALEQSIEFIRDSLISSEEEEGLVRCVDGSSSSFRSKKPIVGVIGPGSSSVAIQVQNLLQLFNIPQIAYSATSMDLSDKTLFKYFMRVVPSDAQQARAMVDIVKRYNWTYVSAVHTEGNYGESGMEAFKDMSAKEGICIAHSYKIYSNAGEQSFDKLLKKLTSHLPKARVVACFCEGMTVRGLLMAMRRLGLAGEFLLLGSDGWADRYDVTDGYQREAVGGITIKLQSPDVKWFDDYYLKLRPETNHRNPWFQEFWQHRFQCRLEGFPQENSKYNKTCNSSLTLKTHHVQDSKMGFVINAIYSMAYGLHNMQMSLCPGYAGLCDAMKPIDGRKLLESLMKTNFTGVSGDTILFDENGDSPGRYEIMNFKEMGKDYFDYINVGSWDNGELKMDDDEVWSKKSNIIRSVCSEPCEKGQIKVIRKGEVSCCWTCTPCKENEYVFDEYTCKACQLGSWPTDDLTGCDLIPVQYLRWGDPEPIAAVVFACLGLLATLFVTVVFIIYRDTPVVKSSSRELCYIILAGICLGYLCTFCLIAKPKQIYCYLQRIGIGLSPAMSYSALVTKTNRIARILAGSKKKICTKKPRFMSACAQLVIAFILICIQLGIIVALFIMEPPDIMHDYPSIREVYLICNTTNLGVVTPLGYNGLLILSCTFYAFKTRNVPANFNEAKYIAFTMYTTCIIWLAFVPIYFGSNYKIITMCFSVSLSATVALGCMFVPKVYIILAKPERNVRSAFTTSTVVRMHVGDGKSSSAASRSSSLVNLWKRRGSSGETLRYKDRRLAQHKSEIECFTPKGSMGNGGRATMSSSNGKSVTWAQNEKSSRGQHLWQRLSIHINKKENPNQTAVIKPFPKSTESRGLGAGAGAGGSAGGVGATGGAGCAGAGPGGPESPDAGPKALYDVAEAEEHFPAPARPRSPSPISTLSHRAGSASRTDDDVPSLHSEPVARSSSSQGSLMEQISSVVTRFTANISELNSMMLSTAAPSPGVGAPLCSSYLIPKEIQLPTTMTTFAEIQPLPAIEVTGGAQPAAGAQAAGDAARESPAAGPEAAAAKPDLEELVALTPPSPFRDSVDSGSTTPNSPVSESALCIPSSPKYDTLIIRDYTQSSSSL

Point of comparison: `CCCC[C@@H](NC(=O)c1nccs1)c1cnc(Nc2ccc(C)nc2)c(Cl)c1`, IC50 30.9 nM. Against it:
- CCC[C@@H](NC(=O)c1cscn1)c1cnc(Nc2ccc(C)nc2)c(Cl)c1 — within 1.5-fold, 31.2 nM
- Cc1ccc(Nc2ncc([C@H](NC(=O)c3nccs3)C3CCCCC3)cc2Cl)cn1 — within 1.5-fold, 37.8 nM
- CCC[C@@H](NC(=O)c1nccs1)c1cnc(Nc2ccc(F)nc2)c(Cl)c1 — 2.4-fold lower, 12.8 nM
- CCC[C@@H](NC(=O)c1ncco1)c1cnc(Nc2ccc(C)nc2)c(Cl)c1 — within 1.5-fold, 42.2 nM
- Cc1ccc(Nc2ncc([C@@H](NC(=O)c3nccs3)C(C)C)cc2Cl)cn1 — 34-fold higher, 1050 nM
- CCC[C@@H](NC(=O)c1ccccn1)c1cnc(Nc2ccc(C)nc2)c(Cl)c1 — within 1.5-fold, 27.8 nM
- Cc1ccc(Nc2ncc([C@@H](NC(=O)c3nccs3)C3CCC3)cc2Cl)cn1 — higher, > 1000 nM
- CCC[C@@H](NC(=O)c1cocn1)c1cnc(Nc2ccc(C)nc2)c(Cl)c1 — within 1.5-fold, 23.3 nM
- COC[C@H](NC(=O)c1nccs1)c1cnc(Nc2ccc(C)nc2)c(Cl)c1 — 1.8-fold higher, 55.9 nM
- CCC[C@@H](NC(=O)c1nc(C)cs1)c1cnc(Nc2ccc(C)nc2)c(Cl)c1 — 3.1-fold lower, 10 nM
- Cc1ccc(Nc2ncc([C@H](NC(=O)c3nccs3)C3CCCC3)cc2Cl)cn1 — 1.9-fold lower, 16.6 nM
- CCC[C@@H](NC(=O)c1nccs1)c1cnc(Nc2cccnc2)c(Cl)c1 — 2.3-fold higher, 71.4 nM
- C=CC[C@@H](NC(=O)c1nccs1)c1cnc(Nc2ccc(C)nc2)c(Cl)c1 — 13-fold lower, 2.4 nM
- C/C=C/C[C@@H](NC(=O)c1nccs1)c1cnc(Nc2ccc(C)nc2)c(Cl)c1 — 3.5-fold lower, 8.8 nM
- CCC[C@H](NC(=O)c1nccs1)c1cnc(Nc2ccc(C)nc2)c(Cl)c1 — 32-fold higher, 978 nM
- CCC[C@@H](NC(=O)c1nccs1)c1cnc(Nc2ccc(OC)nc2)c(Cl)c1 — 2.3-fold lower, 13.3 nM
- Cc1ccc(Nc2ncc([C@H](NC(=O)c3nccs3)C(C)C)cc2Cl)cn1 — 4.1-fold lower, 7.5 nM
- Cc1ccc(Nc2ncc(C3CCCN3C(=O)c3nccs3)cc2Cl)cn1 (stereo not given) — 5.9-fold higher, 182 nM
- CCC[C@@H](NC(=O)c1nccs1)c1cnc(Nc2cnc(C)s2)c(Cl)c1 — 1.9-fold higher, 60 nM
- Cc1ccc(Nc2ncc([C@H](NC(=O)c3nccs3)C(C)(C)C)cc2Cl)cn1 — the same, 30.9 nM
- CCC[C@@H](NC(=O)c1nccs1)c1cnc(Nc2ccc(C)nc2)c(Cl)c1 — 3.8-fold lower, 8.2 nM
- CC[C@H](NC(=O)c1nccs1)c1cnc(Nc2ccc(C)nc2)c(Cl)c1 — higher, > 1000 nM
- Cc1ccc(Nc2ncc([C@@H](Cc3ccccc3)NC(=O)c3nccs3)cc2Cl)cn1 — 1.8-fold higher, 55.5 nM
- CCCN(Cc1cnc(Nc2ccc(C)nc2)c(Cl)c1)C(=O)c1nccs1 — 19-fold higher, 584 nM
- CCCC(NC(=O)c1nccs1)c1cnc(Nc2ccc(C)nc2)c(Cl)c1 (stereo not given) — within 1.5-fold, 28.7 nM
- CC[C@@H](NC(=O)c1nccs1)c1cnc(Nc2ccc(C)nc2)c(Cl)c1 — 2-fold lower, 15.4 nM
- Cc1ccc(Nc2ncc([C@H](NC(=O)c3nccs3)C3CCC3)cc2Cl)cn1 — 3.3-fold lower, 9.3 nM
- Cc1ccc(Nc2ncc([C@H](NC(=O)c3nccs3)C3CC3)cc2Cl)cn1 — 3.2-fold lower, 9.7 nM
- CCC[C@@H](NC(=O)c1nccs1)c1cnc(Nc2cnc(C)nc2)c(Cl)c1 — within 1.5-fold, 43.9 nM

What follows are compounds tested against T1, Metabotropic glutamate receptor 5 (assay: Negative allosteric modulator activity against human mGluR5 expressed in HEK293 cells assessed as inhibition of glutamate-induced inositol phosphate accumulation at 100 nM by IP-one HTRF assay). Conditions: not given.
Type: functional, cell-based
Target sequence in this assay (P41594 21-1212 limits assumed): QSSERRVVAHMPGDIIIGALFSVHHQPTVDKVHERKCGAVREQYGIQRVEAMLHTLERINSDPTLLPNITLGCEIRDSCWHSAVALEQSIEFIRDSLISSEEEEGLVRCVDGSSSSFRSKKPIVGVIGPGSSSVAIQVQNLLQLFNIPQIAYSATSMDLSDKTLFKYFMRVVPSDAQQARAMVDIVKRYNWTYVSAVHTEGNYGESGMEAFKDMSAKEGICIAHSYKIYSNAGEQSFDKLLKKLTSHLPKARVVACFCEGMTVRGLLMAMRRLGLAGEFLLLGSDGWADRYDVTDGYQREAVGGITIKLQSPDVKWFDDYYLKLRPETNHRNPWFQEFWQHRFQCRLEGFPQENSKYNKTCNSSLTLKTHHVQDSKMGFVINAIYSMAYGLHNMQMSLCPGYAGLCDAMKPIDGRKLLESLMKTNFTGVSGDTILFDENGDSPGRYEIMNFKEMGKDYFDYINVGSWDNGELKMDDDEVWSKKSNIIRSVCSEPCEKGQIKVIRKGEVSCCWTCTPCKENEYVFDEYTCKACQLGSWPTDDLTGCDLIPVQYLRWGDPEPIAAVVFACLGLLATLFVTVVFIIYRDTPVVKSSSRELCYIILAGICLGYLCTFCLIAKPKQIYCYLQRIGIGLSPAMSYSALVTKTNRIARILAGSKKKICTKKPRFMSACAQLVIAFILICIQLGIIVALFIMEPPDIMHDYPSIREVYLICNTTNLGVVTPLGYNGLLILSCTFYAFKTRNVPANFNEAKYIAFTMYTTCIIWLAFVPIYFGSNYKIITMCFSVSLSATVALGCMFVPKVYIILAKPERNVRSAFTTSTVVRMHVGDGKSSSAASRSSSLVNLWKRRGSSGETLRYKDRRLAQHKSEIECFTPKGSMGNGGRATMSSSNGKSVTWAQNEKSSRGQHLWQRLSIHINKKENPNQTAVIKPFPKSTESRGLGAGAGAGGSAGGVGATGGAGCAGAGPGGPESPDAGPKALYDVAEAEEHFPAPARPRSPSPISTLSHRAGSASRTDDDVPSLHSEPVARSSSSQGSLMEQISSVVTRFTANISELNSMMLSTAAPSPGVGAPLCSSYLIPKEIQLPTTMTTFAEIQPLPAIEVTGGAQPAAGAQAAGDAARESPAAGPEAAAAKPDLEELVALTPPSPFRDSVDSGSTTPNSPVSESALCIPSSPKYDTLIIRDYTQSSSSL

Point of comparison: `CCC[C@@H](NC(=O)c1ccccc1)c1cnc(Nc2ccc(C)nc2)c(Cl)c1`, inhibition 30%. Against it:
- CCC[C@@H](NC(=O)c1nccs1)c1cnc(Nc2ccc(C(F)(F)F)nc2)c(Cl)c1 — higher, 31%
- CCC[C@@H](NC(=O)c1ncc(C)s1)c1cnc(Nc2ccc(C)nc2)c(Cl)c1 — higher, 49%

What follows are compounds tested on Mus musculus (assay: Anxiolytic-like activity in mouse model of stress-induced hyperthermia assessed as reduction in stress-induced hyperthermia response at 1 mg/kg, po dosed 1 hr before first rectal temperature measurement). Conditions: not given.
Type: functional, organism-based
Outline: (§1)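 Mice dosed orally with test article in 0.5% methylcellulose vehicle 1 h before first rectal temperature (T1); second rectal temperature (T2) taken 10 min after T1. Basal temperature from T1; SIH response defined as T2–T1. Mean ± SEM, n = 10 per group; one-tailed Williams' test vs vehicle, p <0.025.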

For `C=CC[C@@H](NC(=O)c1nccs1)c1cnc(Nc2ccc(C)nc2)c(Cl)c1`, the Activity was “Active”.

What follows are compounds tested on Mus musculus (assay: Effect on basal rectal temperature in mouse model of stress-induced hyperthermia at 0.1 to 1 mg/kg, po dosed 1 hr before first rectal temperature measurement). Conditions: in vivo.
Type: ADME, organism-based
Outline: as §1

In the case of `C=CC[C@@H](NC(=O)c1nccs1)c1cnc(Nc2ccc(C)nc2)c(Cl)c1`, the Activity is reported as “Non-toxic”.
